Results published in ChEMBL document CHEMBL4622853, “Design and synthesis of novel pyrrolo[2,3-b]pyridine derivatives targeting V600EBRAF” (Bioorg Med Chem, 2020).

Columns and labels:
[1] = test system: Serine/threonine-protein kinase B-raf (Homo sapiens), P15056 [V600E]; assay: Inhibition of human BRAF V600E mutant at 10 uM by ELISA
[2] = target: Serine/threonine-protein kinase B-raf (Homo sapiens, UniProt P15056); assay: Inhibition of human wild type BRAF at 10 uM by ELISA
Summary of the method: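 Wild-type BRAF kinase inhibition run in the same manner as the V600E-B-RAF ELISA, reported as percent inhibition at 10 µM.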

[3] = target: Serine/threonine-protein kinase B-raf (Homo sapiens, UniProt P15056, V600E); assay: Inhibition of human BRAF V600E mutant by ELISA
[4] = test system: HL-60(TB); assay: Cytotoxicity against human HL-60(TB) cells assessed as reduction in cell viability after 48 hrs by SRB assay; format: functional, cell-based; conditions: HL-60, 48 h
Summary of the method: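 Tested within the NCI sixty human cancer cell line panel. IC50 is the concentration that reduces cellular growth to 50% of untreated cells after treatment.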

[5] = test system: K562; assay: Cytotoxicity against human K562 cells assessed as reduction in cell viability after 48 hrs by SRB assay; format: functional, cell-based; conditions: K562, 48 h
Summary of the method: (§1)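 Cell lines from the NCI sixty human cancer cell line panel. IC50 taken as the concentration that reduces cellular growth to 50% of untreated cells.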

[6] = test system: NCI-H460; assay: Cytotoxicity against human NCI-H460 cells assessed as reduction in cell viability after 48 hrs by SRB assay; format: functional, cell-based; conditions: NCI-H460, 48 h; summary of the method: as §1
[7] = test system: NCI-H522; assay: Cytotoxicity against human NCI-H522 cells assessed as reduction in cell viability after 48 hrs by SRB assay; format: functional, cell-based; conditions: NCI-H522, 48 h; summary of the method: as §1
[8] = test system: HCT-116; assay: Cytotoxicity against human HCT116 cells assessed as reduction in cell viability after 48 hrs by SRB assay; format: functional, cell-based; conditions: HCT-116, 48 h; summary of the method: as §1
[9] = test system: M14; assay: Cytotoxicity against human M14 cells assessed as reduction in cell viability after 48 hrs by SRB assay; format: functional, cell-based; conditions: M14, 48 h; summary of the method: as §1
[10] = test system: SK-MEL-2; assay: Cytotoxicity against human SK-MEL-2 cells assessed as reduction in cell viability after 48 hrs by SRB assay; format: functional, cell-based; conditions: SK-MEL-2, 48 h; summary of the method: as §1
[11] = test system: LOX IMVI; assay: Cytotoxicity against human LOXIMVI cells assessed as reduction in cell viability after 48 hrs by SRB assay; format: functional, cell-based; summary of the method: as §1
[12] = test system: Malme-3M; assay: Cytotoxicity against human MALME-3M cells assessed as reduction in cell viability after 48 hrs by SRB assay; format: functional, cell-based; summary of the method: as §1
[13] = test system: IGROV-1; assay: Cytotoxicity against human IGROV1 cells assessed as reduction in cell viability after 48 hrs by SRB assay; format: functional, cell-based; conditions: IGROV-1, 48 h; summary of the method: as §1
[14] = test system: SK-OV-3; assay: Cytotoxicity against human SKOV3 cells assessed as reduction in cell viability after 48 hrs by SRB assay; format: functional, cell-based; conditions: SK-OV-3, 48 h; summary of the method: as §1
[15] = test system: ACHN; assay: Cytotoxicity against human ACHN cells assessed as reduction in cell viability after 48 hrs by SRB assay; format: functional, cell-based; summary of the method: as §1
[16] = test system: CAKI-1; assay: Cytotoxicity against human Caki1 cells assessed as reduction in cell viability after 48 hrs by SRB assay; format: functional, cell-based; conditions: CAKI-1, 48 h; summary of the method: as §1
[17] = test system: A498; assay: Cytotoxicity against human A498 cells assessed as reduction in cell viability after 48 hrs by SRB assay; format: functional, cell-based; conditions: A498, 48 h; summary of the method: as §1
[18] = test system: DU-145; assay: Cytotoxicity against human DU145 cells assessed as reduction in cell viability after 48 hrs by SRB assay; format: functional, cell-based; conditions: DU-145, 48 h; summary of the method: as §1
[19] = test system: MDA-MB-231; assay: Cytotoxicity against human MDA-MB-231 cells assessed as reduction in cell viability after 48 hrs by SRB assay; format: functional, cell-based; conditions: MDA-MB-231, 48 h; summary of the method: as §1
[20] = test system: Hs-578T; assay: Cytotoxicity against human Hs 578T cells assessed as reduction in cell viability after 48 hrs by SRB assay; format: functional, cell-based; summary of the method: as §1
[21] = test system: HL-60(TB); assay: Cytotoxicity against human HL-60(TB) cells assessed as reduction in cell viability at 10 uM after 48 hrs by SRB assay relative to control; format: functional; conditions: HL-60, 48 h
[22] = test system: K562; assay: Cytotoxicity against human K562 cells assessed as reduction in cell viability at 10 uM after 48 hrs by SRB assay relative to control; format: functional; conditions: K562, 48 h

Sequence of Serine/threonine-protein kinase B-raf (Homo sapiens, UniProt P15056) (P15056 whole entry): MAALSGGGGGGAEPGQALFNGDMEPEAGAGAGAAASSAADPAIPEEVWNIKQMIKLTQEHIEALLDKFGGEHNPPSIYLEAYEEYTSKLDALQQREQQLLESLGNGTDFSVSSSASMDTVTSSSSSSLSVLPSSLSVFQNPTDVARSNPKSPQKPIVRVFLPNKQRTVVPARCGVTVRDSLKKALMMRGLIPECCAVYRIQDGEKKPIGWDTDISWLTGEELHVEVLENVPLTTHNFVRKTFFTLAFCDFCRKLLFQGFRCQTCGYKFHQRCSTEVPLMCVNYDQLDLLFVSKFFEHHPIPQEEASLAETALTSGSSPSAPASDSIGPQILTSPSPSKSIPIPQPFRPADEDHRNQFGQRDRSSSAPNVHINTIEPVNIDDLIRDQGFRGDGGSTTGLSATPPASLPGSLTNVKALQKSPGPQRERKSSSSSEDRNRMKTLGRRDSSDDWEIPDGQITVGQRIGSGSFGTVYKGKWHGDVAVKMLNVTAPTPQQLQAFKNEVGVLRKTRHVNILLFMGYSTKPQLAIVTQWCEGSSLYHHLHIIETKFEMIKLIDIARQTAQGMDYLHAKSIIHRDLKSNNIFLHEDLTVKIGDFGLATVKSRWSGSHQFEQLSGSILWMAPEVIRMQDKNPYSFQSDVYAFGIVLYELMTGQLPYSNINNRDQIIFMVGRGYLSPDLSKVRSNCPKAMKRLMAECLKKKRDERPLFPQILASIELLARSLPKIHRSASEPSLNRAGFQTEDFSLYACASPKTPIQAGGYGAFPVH
Sequence of Serine/threonine-protein kinase B-raf (Homo sapiens), P15056 [V600E] (P15056 whole entry V600E): as the sequence (P15056 whole entry) above, with V600E counted along it
Sequence of Serine/threonine-protein kinase B-raf (Homo sapiens, UniProt P15056, V600E) (P15056 2-766 V600E limits assumed): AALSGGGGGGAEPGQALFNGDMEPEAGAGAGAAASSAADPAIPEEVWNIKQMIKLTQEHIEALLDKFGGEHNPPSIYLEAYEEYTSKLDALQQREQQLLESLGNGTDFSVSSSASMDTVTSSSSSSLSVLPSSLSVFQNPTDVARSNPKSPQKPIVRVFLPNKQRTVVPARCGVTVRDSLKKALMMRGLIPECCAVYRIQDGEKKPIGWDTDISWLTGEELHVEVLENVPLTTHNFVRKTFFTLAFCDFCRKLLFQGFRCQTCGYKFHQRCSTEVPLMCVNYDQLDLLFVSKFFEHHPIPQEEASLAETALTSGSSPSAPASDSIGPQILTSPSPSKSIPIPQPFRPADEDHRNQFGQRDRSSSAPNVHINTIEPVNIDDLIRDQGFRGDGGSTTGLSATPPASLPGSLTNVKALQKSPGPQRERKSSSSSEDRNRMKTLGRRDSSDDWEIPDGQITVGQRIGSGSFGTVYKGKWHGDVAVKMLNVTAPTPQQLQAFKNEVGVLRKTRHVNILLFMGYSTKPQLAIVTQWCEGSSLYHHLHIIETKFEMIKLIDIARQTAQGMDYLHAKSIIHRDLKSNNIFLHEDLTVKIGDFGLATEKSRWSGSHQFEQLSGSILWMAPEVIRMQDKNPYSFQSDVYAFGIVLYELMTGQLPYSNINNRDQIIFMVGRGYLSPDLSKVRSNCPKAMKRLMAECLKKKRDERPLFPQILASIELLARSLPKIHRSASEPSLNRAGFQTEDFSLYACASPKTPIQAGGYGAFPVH

## O=C(Nc1cccc(F)c1)Nc1ccc(F)c(C(=O)c2c[nH]c3ncccc23)c1F
[1]
  inhibition: 49%
[2]
  inhibition: 51.2%

## O=S(=O)(NCCCNc1nccc(-n2ccc3cccnc32)n1)c1cccc(Br)c1
[1]
  inhibition: 96.7%
[2]
  inhibition: 89.4%
[3]
  IC50: 0.5 µM

## O=S(=O)(NCCCNc1nccc(-n2ccc3cccnc32)n1)c1ccc(F)cc1
[1]
  inhibition: 95.2%
[2]
  inhibition: 79.7%
[3]
  IC50: 0.88 µM

## COc1ccc(S(=O)(=O)NCCNc2nccc(-n3ccc4cccnc43)n2)cc1
[1]
  inhibition: 56.7%
[2]
  inhibition: 39.2%

## O=C(NCCNc1nccc(-n2ccc3cccnc32)n1)C1CCCCC1
[1]
  inhibition: 73.7%
[2]
  inhibition: 43.4%

## O=C(Nc1ccc(F)c(C(=O)c2c[nH]c3ncccc23)c1F)Nc1cccc2ccccc12
[1]
  inhibition: 85.6%
[2]
  inhibition: 68.9%

## Cc1ccc(S(=O)(=O)NCCNc2nccc(-n3ccc4cccnc43)n2)cc1
[1]
  inhibition: 41.1%
[2]
  inhibition: 26.3%

## O=C(NCCCNc1nccc(-n2ccc3cccnc32)n1)c1c(F)cccc1F
[1]
  inhibition: 72.6%
[2]
  inhibition: 67.2%

## O=S(=O)(NCCCNc1nccc(-n2ccc3cccnc32)n1)c1cccc(C(F)(F)F)c1
[1]
  inhibition: 96.1%
[2]
  inhibition: 86.3%
[3]
  IC50: 1.1 µM

## O=C(NCCNc1nccc(-n2ccc3cccnc32)n1)c1ccc(C(F)(F)F)cc1
[1]
  inhibition: 32.9%
[2]
  inhibition: 12.1%

## O=C(NCCCNc1nccc(-n2ccc3cccnc32)n1)C1CCCCC1
[1]
  inhibition: 49.6%
[2]
  inhibition: 41.2%

## O=C(NCCCNc1nccc(-n2ccc3cccnc32)n1)c1ccc(C(F)(F)F)cc1
[1]
  inhibition: 15.3%
[2]
  inhibition: 9.45%

## O=S(=O)(NCCCNc1nccc(-n2ccc3cccnc32)n1)c1ccc(Br)cc1
[1]
  inhibition: 97.7%
[2]
  inhibition: 75.2%
[3]
  IC50: 0.35 µM

## O=C(NCCNc1nccc(-n2ccc3cccnc32)n1)c1ccc(F)cc1
[1]
  inhibition: 70%
[2]
  inhibition: 56.8%

## Cc1ccc(C(=O)NCCCNc2nccc(-n3ccc4cccnc43)n2)cc1
[1]
  inhibition: 61.6%
[2]
  inhibition: 50%

## Cc1ccc(C(=O)NCCNc2nccc(-n3ccc4cccnc43)n2)cc1
[1]
  inhibition: 81.8%
[2]
  inhibition: 53.8%

## O=C(Nc1ccc(C(F)(F)F)cc1)Nc1ccc(F)c(C(=O)c2c[nH]c3ncccc23)c1F
[1]
  inhibition: 98.7%
[2]
  inhibition: 79.3%
[4]
  IC50: 8.12 µM
[5]
  IC50: 25.3 µM
[6]
  IC50: 26.4 µM
[7]
  IC50: 29.1 µM
[8]
  IC50: 15.5 µM
[9]
  IC50: 24.3 µM
[10]
  IC50: 21.1 µM
[11]
  IC50: 27 µM
[12]
  IC50: 12.3 µM
[13]
  IC50: 9.66 µM
[14]
  IC50: 18.8 µM
[15]
  IC50: 21.3 µM
[16]
  IC50: 14 µM
[17]
  IC50: 32.3 µM
[18]
  IC50: 27.6 µM
[19]
  IC50: 9.72 µM
[20]
  IC50: 21.4 µM
[3]
  IC50: 0.114 µM
[21]
  inhibition at 10 µM: 67%
[22]
  inhibition at 10 µM: 83%

## O=S(=O)(NCCCNc1nccc(-n2ccc3cccnc32)n1)c1ccccc1
[1]
  inhibition: 95.5%
[2]
  inhibition: 81.4%
[3]
  IC50: 0.75 µM

## O=C(Nc1ccccc1)Nc1ccc(F)c(C(=O)c2c[nH]c3ncccc23)c1F
[1]
  inhibition: 94.5%
[2]
  inhibition: 86.5%
